Measurements collected from several papers.
Each line is one published result; the experiments were not run side by side.
Read-out: cell growth or viability

Structure (SMILES) | cell line | assay | conditions | IC50 [µM]
NCCCOc1cc(NC(=O)c2cccc(C(=O)Nc3cc(OCCCN)c4ccccc4n3)n2)nc2ccccc12 | HT-1080 | ATP luminescence | 72 h | 1.1
O=C(NCc1ccc(CO)cc1)c1c[nH]c2ccc(Cl)cc12 | T24 | MTT |  | 17
CCCCN(Cc1ccc(C(=O)NO)cc1)C(=O)Nc1ccccc1 | SUP-B15 | ATP luminescence | 72 h | 8.66
Cn1ccnc1CNCCNc1ccnc2cc(Cl)ccc12 | CHO | MTT |  | 240
COc1cc(Nc2nccc(-c3cnn4nc(OC)ccc34)n2)cc(C(F)(F)F)c1 | A 172 | ATP luminescence |  | 0.43
O=C(Nc1ccccc1CO)c1c[nH]c2ccc(Cl)cc12 | T24 | MTT |  | 18
NCCOc1cc(C(=O)Nc2cc(OCCN)c3ccccc3n2)nc(C(=O)Nc2cc(OCCN)c3ccccc3n2)c1 | HT-1080 | ATP luminescence | 72 h | 0.6
CCCCCC/N=C1\c2cc(C(N)=O)nc3c(N)c(Cl)c(N)c(c23)N1C | HCC4017 |  |  | 2.87
Cc1cc(C)cc(COc2cc3c(cc2OCc2cc(C)cc(C)c2)[C@H]2C[C@](O)(Cc4cn(Cc5ccncc5)nn4)C[C@H](C)N2CC3)c1 | GES1 | MTT | 48 h | 2.55
Clc1ccc2c(NCCN(Cc3ccccn3)Cc3ccccn3)ccnc2c1 | CHO | MTT |  | > 240
Cc1cc(C)cc(COc2cc3c(cc2OCc2cc(C)cc(C)c2)[C@H]2C[C@](O)(Cc4cn(Cc5ccc(-c6ccccc6)cc5)nn4)C[C@H](C)N2CC3)c1 | GES1 | MTT | 48 h | 2.22
CC(C)C[C@H](NC(=O)[C@H](Cc1ccccc1)NC(=O)c1cnccn1)B(O)O | HT-1080 | ATP luminescence |  | 0.013
COc1cccc2c1C(=O)c1c(O)c3c(c(O)c1C2=O)C[C@@](O)(C(=O)CO)C[C@@H]3O[C@H]1C[C@H](N)[C@H](O)[C@H](C)O1 | BHK | SRB | 48 h | 36.4
CCN1C(=O)N(c2c(F)c(OC)cc(OC)c2F)Cc2cnc3[nH]c(CN4CCOCC4)cc3c21 | NCI-H716 | ATP luminescence | 96 h | 0.00171
NCCOc1cc(C(=O)Nc2cc(OCCN3CCCC3)c3ccccc3n2)nc(C(=O)Nc2cc(OCCN3CCCC3)c3ccccc3n2)c1 | HT-1080 | ATP luminescence | 72 h | 0.2
C=C(C)C(=O)Nc1ccc(-c2c(-c3ccc(Oc4nccc(C)n4)c(F)c3)c3c(N)ncnc3n2C)cc1 | NCI-H716 | ATP luminescence | 96 h | 0.00209

Structure (SMILES) | cell line | assay | conditions | IC50 [µM]
CC(=O)O[C@H]1C(=O)[C@@]2(C)[C@H]([C@H](OC(=O)c3ccccc3)[C@]3(O)C[C@H](OC(=O)[C@H](O)[C@@H](NC(=O)c4ccccc4)c4ccccc4)C(C)=C1C3(C)C)[C@]1(OC(C)=O)CO[C@@H]1C[C@@H]2O | HCC1937 | ATP luminescence | 72 h | > 2.5
NCCCOc1cc(NC(=O)c2cc(OCc3c[nH]nn3)cc(C(=O)Nc3cc(OCCCN)c4ccccc4n3)n2)nc2ccccc12 | HT-1080 | ATP luminescence | 72 h | 35.2
CCN1CCN(c2ccc(Nc3cc(N(C)C(=O)Nc4c(Cl)c(OC)cc(OC)c4Cl)ncn3)cc2)CC1 | SNU-16 | ATP luminescence | 96 h | 0.00931
COc1cc(C(=O)Nc2cc(OC)c3ccccc3n2)nc(C(=O)Nc2cc(OC)c3ccccc3n2)c1 | HT-1080 | ATP luminescence | 72 h | > 40
O=C1Nc2ccccc2C1=Cc1cc2ccccc2nc1Cl | CHO | MTT | 72 h | > 100
C#CCOc1cc(C(=O)Nc2cc(OCCN)c3ccccc3n2)nc(C(=O)Nc2cc(OCCN)c3ccccc3n2)c1 | HT-1080 | ATP luminescence | 72 h | 4.7
CN1/C(=N/c2ccc(Cl)cc2)c2cc(C(N)=O)nc3c(N)c(Cl)c(N)c1c23 | HCC4017 |  |  | 22.9
O=C1Nc2ccccc2C1=Cc1cc2cc(Cl)ccc2nc1Cl | CHO | MTT | 72 h | 38.5
COc1ccc(OC)c(NC(=S)NN=Cc2ccccn2)c1 | BHK | SRB | 48 h | 111
CCN(CC)CCNC(=O)c1c(C)[nH]c(/C=C2\C(=O)Nc3ccc(F)cc32)c1C | IEC-6 |  | 72 h | 3.06
C#CCOc1cc(C(=O)Nc2cc(OCCCN)c3ccccc3n2)nc(C(=O)Nc2cc(OCCCN)c3ccccc3n2)c1 | HT-1080 | ATP luminescence | 72 h | 2.6
CCCCCCCCCCCC(=O)Oc1c(C)c(O)c(C(=O)/C=C/c2ccccc2)c(OC)c1C | SH-SY5Y | SRB | 72 h | > 50
CCCON(Cc1ccc(C(=O)NO)cc1)C(=O)Nc1ccc(N(C)C)cc1 | SUP-B15 | ATP luminescence | 72 h | 6.62
NCCOc1cc(NC(=O)c2cc(OCc3ccc(F)cc3)cc(C(=O)Nc3cc(OCCN)c4ccccc4n3)n2)nc2ccccc12 | HT-1080 | ATP luminescence | 72 h | 1.6
COc1c(C)c(OC)c2c(c1C)OC(c1ccccc1)CC2=O (centres unmarked) | SH-SY5Y | SRB | 72 h | > 50
C[C@H](NC(=O)c1cccc2ccccc12)C(=O)Nc1ccccc1Oc1ccccc1 | SH-SY5Y |  |  | 4
